Measurements as given in ChEMBL document CHEMBL5150021, “Identification of 5-(Aryl/Heteroaryl)amino-4-quinolones as Potent Membrane-Disrupting Agents to Combat Antibiotic-Resistant Gram-Positive Bacteria” (J Med Chem, 2022).
Values after ≈ are worked out from the molar mass of the structure shown.

Tests used:
[1] = test system: Staphylococcus aureus; experiment: Antibacterial activity against methicillin resistant Staphylococcus aureus FPR3757 assessed as inhibition of bacterial growth incubated for 24 hrs by CLSI based method; type: functional; conditions: read-out: MIC100
Method in brief: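 It was mixed 1:1 with twofold serial compound dilutions and incubated stationary at 37 °C for 24 h. MIC was the lowest concentration giving complete inhibition of observable growth, with an oxacillin control.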

[2] = test system: Erythrocyte; experiment: Hemolytic activity in sheep erythrocytes at 32 ug/ml incubated for 1 hr; type: toxicity, cell-based, Ovis aries; conditions: dose 32 µg/ml
Method in brief: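 4% sheep erythrocytes mixed 1:1 with twofold serial compound dilutions in PBS, incubated stationary 1 h at 37 °C, then centrifuged at 500g for 5 min. Supernatant A540 is measured and percent hemolysis is calculated relative to DMSO vehicle (0%) and Triton X-100 (100%). Triplicate, mean ± SD.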

SMILES	MIC [1] [µg/mL]	Activity [2]
Fc1ccc2c(Nc3ccc(C(F)(F)F)cn3)cc(C(F)(F)F)nc2c1	1 (≈ 2.66 µM)	Non-Toxic
Fc1cc2nc(C(F)(F)F)cc(Nc3ccc(C(F)(F)F)cn3)c2cc1F	0.25 (≈ 0.636 µM)	Toxic
O=c1cc(C(F)(F)F)[nH]c2cc(F)cc(Nc3ccc(C(F)(F)F)cn3)c12	1 (≈ 2.56 µM)	Non-Toxic
Fc1ccc2c(Nc3cccc(OC(F)(F)F)c3)cc(C(F)(F)F)nc2c1	2 (≈ 5.12 µM)	
FC(F)c1cc(Nc2cccc(OC(F)(F)F)c2)c2ccc(C(F)(F)F)cc2n1	0.5 (≈ 1.18 µM)	
FC(F)(F)c1cc(Nc2ccc(Cl)c(Cl)c2)c2cccc(C(F)(F)F)c2n1	0.5 (≈ 1.18 µM)	
COc1ccc2c(Nc3ccc(Cl)c(Cl)c3)cc(C(F)(F)F)nc2c1	2 (≈ 5.17 µM)	
Fc1cccc(Oc2cc(C(F)(F)F)nc3cc(C(F)(F)F)ccc23)c1	> 32	
Fc1ccc(Nc2nc(C(F)(F)F)nc3nc(C(F)(F)F)ccc23)cc1F	32 (≈ 81.2 µM)	
FC(F)(F)c1ccc2c(N3CCOCC3)cc(C(F)(F)F)nc2c1	> 32	
O=c1cc(C(F)(F)F)[nH]c2cc(C(F)(F)F)cc(Nc3cccc4[nH]ncc34)c12	2 (≈ 4.85 µM)	
O=c1cc(C(F)(F)F)[nH]c2cc(C(F)(F)F)cc(Nc3ccc(C(F)(F)F)nn3)c12	1 (≈ 2.26 µM)	
FC(F)(F)c1ccc(Nc2cc(N3CCNCC3)c3ccc(C(F)(F)F)cc3n2)nc1	4 (≈ 9.06 µM)	
N#Cc1cccc(Nc2cc(C(F)(F)F)nc3cc(C(F)(F)F)ccc23)c1	> 32	
CC(C)c1ccccc1Nc1cc(C(F)(F)F)nc2cc(C(F)(F)F)ccc12	320 (≈ 803 µM)	
FC(F)(F)Oc1cccc(Nc2nc(C(F)(F)F)nc3cc(C(F)(F)F)ccc23)c1	1 (≈ 2.27 µM)	
FC(F)(F)c1ccc2c(Oc3cccc(Cl)c3)cc(C(F)(F)F)nc2c1	> 32	
